Source: PubChem BioAssay (several laboratories)
A1 inh – inhibitors of the anti-apoptotic protein A1, read as caspase activation; caspase activation, % (concentration not given with the values); MEF A1-2A-BIM cells, Caspase-Glo 3/7 luminescence, 3 h; percent of clofoctol response, vehicle zero; actives 0.066% (n = 330,000);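 active = over half of replicate activation scores above 10%, or exactly half above 10 with the replicate mean above 10; inconclusive = replicate mean below 10 yet half the replicates above 10; inactive = over half of replicates below 10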
MC4R antagonist – human MC4R antagonism in cAMP assay; inhibition, % at 6.5 µM; actives 0.48% (n = 360,000); MC4R-expressing cells, MTII-stimulated cAMP, LANCE TR-FRET;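 active = inhibition above its plate's cutoff, the mean of tested wells on that plate plus 3 SD, cut at about 29% in these data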;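 also: 0% = Melanotan II alone and 100% = Melanotan II plus saturating MCL0020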
Target sequence (P32245 whole entry, looked up): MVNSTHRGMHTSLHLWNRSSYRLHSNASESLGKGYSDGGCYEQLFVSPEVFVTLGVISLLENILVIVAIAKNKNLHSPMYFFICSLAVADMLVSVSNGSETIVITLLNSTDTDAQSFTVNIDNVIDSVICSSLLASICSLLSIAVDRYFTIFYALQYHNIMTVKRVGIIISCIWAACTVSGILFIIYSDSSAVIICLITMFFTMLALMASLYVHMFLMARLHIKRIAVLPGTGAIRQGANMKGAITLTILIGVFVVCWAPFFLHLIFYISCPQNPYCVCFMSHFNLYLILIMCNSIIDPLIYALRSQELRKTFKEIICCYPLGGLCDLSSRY
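Test system: U2OS cells stably expressing human melanocortin 4 receptor (MC4R); also added: Melanotan II challenge; compound: 6.5 µM single dose; timing: 30-min compound preincubation, 1-h Melanotan II challenge, 1-h detection, room temperature; signal: Eu-cAMP/anti-cAMP TR-FRET, emission 671 nm; repeats: one well per compound, no replicates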
Tb MetRS inh – blocks T. brucei methionyl-tRNA synthetase activity; actives 0.4% (n = 360,000); inhibition, % at 11.9 µM; purified T. brucei MetRS, ATP depletion, Kinase-Glo luminescence; AID 624268;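 active = inhibition above a per-plate cutoff of the control wells' mean inhibition plus 3 SD, cut at about 5.5% in these data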;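 also: 0% = DMSO wells median and 100% = median of wells with control inhibitor compound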
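Test system – parasite MetRS enzyme · Reagent – substrates ATP, L-methionine and bulk Escherichia coli tRNA · Doses – 11.9 µM compound single dose, 0.9% DMSO · Times – 15 min enzyme-compound preincubation, 2 h reaction, 10 min detection, 25 °C · Signal – Kinase-Glo luminescence, ATP depletion format · Controls – DMSO-only wells as low control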
NALP1 inh – NALP1 inhibition; S. cerevisiae NALP1/ASC/caspase-1 growth, X-gal OD620, 72 h; inhibition, % at 10 µM; actives 0.61% (n = 280,000); AID 2071; in the data active = inhibition mostly above about 24%, no sharp cut-off; inactive = mostly below about 32%
MC4R barr agon – agonists of human melanocortin 4 receptor (MC4R) beta-arrestin; P32245; U2OS MC4R beta-arrestin complementation, luminescence; percent of melanotan II response, DMSO zero; activation, % at 8.9 µM; actives 0.98% (n = 360,000);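 active = activation above a per-plate cutoff, the mean activation of sample wells on that plate plus 3 SD, cut at about 8% in these data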
NALP3 yeast inh – blocks the NALP3 inflammasome reconstituted in yeast; actives 0.39% (n = 330,000); inhibition, % at 10 µM; Yeast reconstituted NLRP3/ASC/caspase-1, beta-gal luminescence, 24 h;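 active = inhibition of 50% or more; inactive = inhibition below 50%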;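 also: plate controls were induced DMSO wells for no effect and uninduced yeast grown without galactose for full effect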
MC4R barr ag – human MC4R beta-arrestin agonism confirmation; AID 602192; actives 31% (n = 2,400); activation, % at 8.9 µM; U2OS MC4R beta-arrestin recruitment, luminescence; scaled DMSO 0%, Melanotan II 100%; shares compounds with MC4R barr agon;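 active = mean activation across replicates above the hit cutoff set in the earlier primary screen, cut at about 8% in these data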
MOR DOR agonist – counter-screen for MC4R agonists: agonists of mu-delta opioid heterodimer; U2OS PathHunter beta-arrestin, beta-gal luminescence; percent of deltorphin B response, DMSO zero; activation, % at 9.2 µM; AID 602194; actives 5.8% (n = 2,400); shares compounds with MC4R barr agon;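 active = mean activation across replicates exceeds the hit threshold derived in the earlier primary screen, cut at about 18% in these data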;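 also: 100% = deltorphin B at 0.9 µM final and 0% = DMSO alone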
* = called active by the depositor; ? = inconclusive; / = no result shown. Compounds with a hit are over-represented: about 2.5% of the library has one in this group of screens.

SMILES	A1 inh	MC4R antagonist	Tb MetRS inh	NALP1 inh	MC4R barr agon	NALP3 yeast inh	MC4R barr ag	MOR DOR agonist
COC(=O)c1ccc(CN2CCC(n3nccc3NC(=O)C3CCCC3)CC2)cc1	0.1	10.2	0.5	0.5	-3.9	24.3	/	/
COc1ccc(C=C2SC(=S)N(CCCN3CCOCC3)C2=O)c(OC)c1	/	6.8	-0.2	/	15.0*	/	4.9	21.0*
Cc1ccc(Nc2n[nH]c(C)c2[N+](=O)[O-])cc1	-2.2	16.1	0.1	25.5	-0.8	39.9	/	/
O=C(c1ccccc1)N(C(=O)c1ccccc1)N1CCCC1	/	5.3	-0.3	/	-1.6	/	/	/
O=[N+]([O-])c1ccc(S(=O)(=O)N2CCN=C2SCc2ccc(F)cc2)cc1	-0.4	1.9	0.2	11.8	10.9*	3.5	3.9	7.8
O=C(NCc1ccccc1)c1cc(C2COCCN2C(=O)c2cccs2)on1 (stereo not drawn)	/	-0.3	-0.3	/	0.1	/	/	/
CCCCc1ccc(S(=O)(=O)NC(=O)C2(C)CCN2C(=O)c2cccc(F)c2)cc1 (stereo not drawn)	/	-5.7	0.6	/	0.4	/	/	/
O=[N+]([O-])c1nn(-c2ccccc2)[n+]([O-])c1N1CCN(c2ccccc2)CC1	0.7	12.4	-0.1	0.0	-1.8	4.8	/	/
Cc1ccc(C2(C)NC(=O)N(CC(=O)N3c4ccccc4NC(=O)CC3C)C2=O)cc1 (stereo not drawn)	-1.0	10.5	-0.2	/	0.8	-10.1	/	/
O=C(Nc1cc(C(F)(F)F)ccc1N1CCOCC1)c1cn2ccccc2n1	0.2	-0.7	0.2	-4.3	11.8*	3.1	-1.1	3.2
Cc1ccccc1N(C(=O)Cc1c[nH]c2ccccc12)C(C(=O)NC1CCCCC1)c1ccco1 (stereo not drawn)	0.1	-5.4	-0.5	34.2	20.8*	-1.1	5.8	10.8
CCOC(=O)c1c(C)n(-c2ccc(C)cc2)c2ccc(OCC(O)CNCC3CCCO3)cc12 (stereo not drawn)	0.4	4.5	-1.1	-11.9	12.5*	17.1	16.5*	10.0
Cc1nn(-c2ccccc2)c(C)c1NC(=O)COC(=O)c1ccc(Cl)c(S(N)(=O)=O)c1	0.1	8.0	0.1	/	-0.3	14.1	/	/
Cc1cc(C=C2C(=O)c3ccccc3C2=O)c(C)n1C	0.4	-6.1	-0.3	45.9	20.8*	12.5	-0.2	9.7
CC(N=C1NS(=O)(=O)c2ccccc21)C(=O)NCc1ccncc1 (stereo not drawn)	/	-2.0	-0.4	/	-3.6	20.1	/	/
Cc1cc(C)n(C(=O)c2cccc(S(=O)(=O)N3CCOCC3)c2)n1	0.4	3.1	-0.5	28.8	-4.2	7.3	/	/
CCOc1ccccc1NC(=O)CN1C(=O)NC(Cc2c[nH]c3ccccc23)C1=O (stereo not drawn)	-1.8	-0.4	-0.3	/	0.0	4.2	/	/
CCN(CC)S(=O)(=O)c1cc(C(=O)Nc2ccncc2)ccc1Cl	0.7	0.9	0.5	13.2	0.8	4.0	/	/
Cc1ccc(NC(=O)c2cc(NC(=O)c3ccco3)ccc2N2CCCCC2)cc1	-0.3	20.2	0.0	5.2	17.7*	10.9	6.2	6.8
CCC(C)c1ccc(C2C3=C(Nc4nc(N)[nH]c(=O)c42)c2ccccc2C3=O)cc1 (stereo not drawn)	-0.8	-16.1	-0.2	4.7	10.4*	12.8	-2.1	0.8
OC1(C#Cc2c(-c3ccsc3)oc3ccc(N4CCOCC4)cc23)CCCCC1	2.6	18.8	-0.2	/	12.9*	-0.7	7.5	4.9
C[C@@H]1COc2cc(N3CCN(Cc4ccccc4F)CC3)ccc2S(=O)(=O)N1	/	/	-0.1	/	/	/	/	/
Clc1cccc(Cl)c1CON/C=N/c1ncnc2sccc12	0.0	9.8	-0.3	33.0	11.8*	13.6	3.3	4.7
CCC(=O)N(Cc1ccco1)c1nc(-c2cc(OC)ccc2OC)cs1	0.8	-2.5	-0.3	-0.4	9.7*	6.4	9.1*	5.3
Cc1ccc2nc(-c3ccc(NC(=O)CSc4nc(N)cc(=O)[nH]4)cc3)sc2c1	-1.8	8.6	0.1	/	13.4*	-1.3	6.5	1.7
SMILES	A1 inh	MC4R antagonist	Tb MetRS inh	NALP1 inh	MC4R barr agon	NALP3 yeast inh	MC4R barr ag	MOR DOR agonist
O=C(COc1ccccc1)Nc1nc(-c2cccnc2)cs1	-0.4	7.1	-0.3	/	4.3	11.8	/	/
O=C(COc1ccc(Cl)cc1Cl)N/N=C/CCc1ccccc1	-0.3	8.9	-0.3	-1.0	6.2	3.3	/	/
CCC(C)(C)c1ccc(OCCCC[n+]2cccc(C)c2C)c(C(C)(C)CC)c1	0.3	3.0	-1.3	29.0	22.8*	37.3	21.6*	15.4
Cc1ccccc1-c1nnc(NC(=O)CSc2nc3ccccc3s2)s1	0.9	0.2	-0.6	27.9	15.7*	17.6	10.4*	4.4
CC(C)(C)C(=O)NN=C1CCC(c2ccccc2)CC1 (stereo not drawn)	0.3	12.6	-0.3	13.1	-3.4	5.3	/	/
COc1ccc(NC(=O)COC(=O)CCC2CCCCC2)cc1	1.0	7.2	-0.2	/	9.9*	-13.7	-0.4	8.4
C=CCOc1cccc(/C=C/c2nc3ccccc3c(=O)[nH]2)c1	-3.6	3.3	0.0	-22.1	23.6*	27.9	-0.3	3.6
C/C=C/C(=O)Nc1nnc(-c2ccccc2C)s1	0.1	18.9	-0.6	-3.6	19.2*	21.6	0.7	5.8
CCOC(=O)c1c(C)[nH]c(C(=O)Cn2nnc(-c3ccccc3)n2)c1C	1.7	2.2	-0.3	13.0	13.2*	0.2	2.5	9.5
Cc1ccc(-c2cc(C(=O)OCC(=O)Nc3cc(C)on3)c3ccccc3n2)c(C)c1	1.0	18.9	-0.5	18.5	11.7*	4.8	3.9	5.7
CCOc1cc(/C=N\NC(=O)c2ccc(NC(=O)C(C)(C)C)cc2)ccc1OC(=O)c1ccc(C)cc1	0.6	-3.5	-0.3	-3.9	4.2	4.6	/	/
Cc1ccc(-c2cc(C(=O)OC3CCOC3=O)c3ccccc3n2)c(C)c1 (stereo not drawn)	0.0	5.7	0.1	10.2	0.1	10.9	/	/
O=C(NCc1ccc(C(F)(F)F)cc1)C1CC(c2ccc(C(F)(F)F)cc2)=NO1 (stereo not drawn)	1.2	-6.8	0.1	/	11.8*	14.6	2.5	6.9
CC1N(C(=O)N(C)C)CCN1S(=O)(=O)c1ccccc1 (stereo not drawn)	0.0	18.3	-0.6	1.4	-1.6	21.6	/	/
Oc1ccccc1N=Cc1c(O)ccc2oc3c(c12)CCCC3	0.1	2.3	-0.8	2.4	14.3*	28.6	8.3*	9.5
O=C1CCN(Cc2cccnc2)CCN1[C@H](CO)Cc1ccccc1	0.2	5.3	-0.2	18.3	-2.7	0.1	/	/
